Consider 26 compounds from ChEMBL document CHEMBL1122272, “2-haloethylating agents for cancer chemotherapy. 2-haloethyl sulfonates” (1983).

Where “and” joins values, the source holds several entries; their conditions need not be identical. Identical values can stand only once.

In assay [1] the test system is P388. Briefly: (§1) T/C ratio against P388 leukemia in mice at a dose(mg/kg, schedule (q.d.)). The class given is functional, Mus musculus. The gist of the method: (§2)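 Mice inoculated ip with 10⁶ P388 leukemia cells on day 0. Dosed once on day 1, or q.d. days 1-9 or 1-5. Solutions or suspensions given within about 5 min of preparation, or within 15 min where marked. Value is median/mean survival time, treated vs control, as T/C %. Dose counted toxic if day-5 mortality >3 of 6, T/C <85%, or weight-change difference beyond -4 g.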

Assay [2] has as its system P388. Briefly: Weight change in mice against P388 leukemia. The class given is functional, Mus musculus. The gist of the method: (§3)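 P388 leukemia mice given 10⁶ cells ip on day 0 and then treated on a single day-1 or q.d. 1-9 or 1-5 schedule. Solutions or suspensions given within about 5 or 15 min of preparation. Value is average weight change on day 5 of treated mice minus that of control mice, in g.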

Assay [3] relates to P388. Briefly: T/C ratio against P388 leukemia in mice at a dose(mg/kg, schedule (q.d.). The class given is functional, organism-based. The conditions noted are these: Mus musculus. The gist of the method: as §2
Assay [4] relates to P388. The assay is described as §1. The class given is functional, Mus musculus. The essentials: as §2
The source holds these as a separate data set.

Assay [5] has as its system P388. Briefly: T/C ratio against P388 leukemia in mice at a dose(mg/kg, schedule). The class given is functional, Mus musculus. The essentials: as §2
Assay [6] relates to P388. Described as §1. The class given is functional, Mus musculus. The essentials:
as §2
The source holds these as a separate data set.

For assay [7], the system named is P388. The experiment in a line: T/C ratio against P388 leukemia in mice dose(mg/kg, schedule (q.d.)). The class given is functional, Mus musculus. The gist of the method:
as §2

Assay [8] concerns P388. Briefly: weight change difference (T-C) in mice against P388 leukemia at a dose(mg/kg, schedule). The class given is functional, Mus musculus. The gist of the method: as §3
Assay [9] concerns P388. The description is as §1. The class given is functional, Mus musculus. The essentials:
as §2
The source holds these as a separate data set.

Usually T/C stands for the ratio of treated to control. For the compound `COc1ccc(S(=O)(=O)OCCCl)cc1`, in assay [1], the T/C was 100%. In [2], the Weight change difference is given as 0 g.
For the compound `Cc1cc(C)c(S(=O)(=O)OCCCl)c(C)c1`, the T/C is 95% and 106% in assay [1]; “Toxic” in assay [3].
On to `N#CCS(=O)(=O)OCCCl`, for which, in assay [1], the T/C was 151% and 144% and 126%. In assay [2], the Weight change difference was -1.5 g and -2.1 g and -1.1 g.
Consider `C=CS(=O)(=O)OCCCl`, for which the T/C in assay [1] was 125% and 111%; in assay [3], “Toxic”.
With `O=S(=O)(OCCCl)c1c(Cl)c(Cl)c(Cl)c(Cl)c1Cl`, the T/C in [1] was 96% and 92%; in assay [3] it was “Toxic”; in assay [4], 92%. Moreover, the Weight change difference in assay [2] is -3.2 g and -4.3 g and -1.6 g.
For the compound `O=S(=O)(OCCF)c1cc(Cl)c(Cl)cc1Cl`, the T/C is 113% and 98% in assay [1]; “Toxic” in assay [3].
Regarding `O=S(=O)(/C=C/c1ccccc1)OCCCl`, in assay [1], the T/C stood at 107%. The Weight change difference in [2] is -0.1 g.
As to `CS(=O)(=O)OCCCl`, the T/C was 134% and 133% in assay [1]; “Toxic” in assay [3]; 110% in assay [5]; 102% in assay [6]; 108% in assay [7]. Also, the Weight change difference is -1.6 g and -0.8 g in assay [2]; -1.2 g and -2.2 g and -0.9 g in [8].
Consider `CCS(=O)(=O)OCCF`, for which the T/C was 106% and 111% in assay [1]; “Toxic” in assay [3]. Moreover, in assay [2], the Weight change difference is -0.7 g and -0.6 g.
Take `CS(=O)(=O)OCCBr`: the T/C is 116% and 114% in assay [1]; “Toxic” in assay [3].
`O=S(=O)(OCCCl)c1ccc(F)cc1`: the T/C in assay [1] is 100% and 101%.
As to `O=S(=O)(OCCCl)c1cc(Cl)c(Cl)cc1Cl`, the T/C in assay [1] was 90% and 114% and 105%.
In the case of `CS(=O)(=O)OCCF`, the T/C in [1] is 89% and 103% and 111% and 100%; in assay [3], “Toxic”.
`O=[N+]([O-])c1ccc(CS(=O)(=O)OCCCl)cc1`: the T/C entry in [3] was “Toxic”.
Turning to `O=[N+]([O-])c1ccc(/C=C/S(=O)(=O)OCCCl)cc1`, the T/C in assay [1] was 100% and 104%; in assay [3], “Toxic”.
Take `O=C(CCl)NCCCl`: the T/C in assay [1] was 100% and 97%; in assay [3], “Toxic”.
Turning to `C=C(Br)S(=O)(=O)OCCCl`, the T/C in assay [1] is 100% and 104%; in [3], “Toxic”. Also, the Weight change difference in [2] was -2.8 g and -1.4 g.
For `O=S(=O)(CCl)OCCCl`, the T/C in assay [1] is 214% and 201% and 175% and 131% and 120%; in assay [3], “Toxic”.
Turning to `O=S(=O)(CI)OCCCl`, the T/C is 93% in [1], “Toxic” in assay [3] and 110% in assay [9]. Besides, the Weight change difference in [2] is on record as -0.1 g.
For the compound `Cc1c(C)c(C)c(S(=O)(=O)OCCCl)c(C)c1C`, in assay [1], the T/C turned out to be 95%. Further, the Weight change difference in [2] is -0.2 g.
In the case of `O=S(=O)(CCl)NCCCl`, the T/C in assay [1] amounted to 106%.
As to `O=S(=O)(CBr)OCCCl`, in assay [1], the T/C was 165% and 200% and 159% and 128% and 120%. Further, in assay [8], the Weight change difference is recorded as -0.2 g.
Consider `CCS(=O)(=O)OCCCl`, for which the T/C in assay [1] is 116% and 104%.
For the compound `O=S(=O)(CCl)OCCF`, the T/C in assay [1] was 117% and 102%; in [3] it was “Toxic”. Besides, the Weight change difference in assay [2] is -2.1 g and -0.8 g.
`O=S(=O)(OCCCl)c1c(F)c(F)c(F)c(F)c1F`: the T/C in assay [1] was 110% and 100%; in assay [3], “Toxic”.
`CCOS(=O)(=O)CCl`: the T/C in [1] is 107% and 100% and 60%.
